For orientation: EC50 means the concentration that produces a half-maximal response. High values mean a less potent agent, low ones a more potent agent.

The text below walks through data of ChEMBL document CHEMBL1135970, “Identification of a pharmacophore for thrombopoietic activity of small, non-peptidyl molecules. 1. Discovery and optimization of salicylaldehyde thiosemicarbazone thrombopoietin mimics” (J Med Chem, 2002).

Test [1] in a line: Compound was evaluated for the expression of luciferase activity in BAF3/TPO-Rluc cell line. The test is classed as functional, cell-based. The settings on record: Homo sapiens, BAF-3/TPO-Rluc. The gist of the method:
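BAF3/TPO-Rluc cells at (1 × 10⁵)/mL, starved of IL-3 overnight, in growth medium with 0.5% v/v FBS and 30 µM ZnCl₂. Incubated with compound (0.32% DMSO final) or rhuTPO for 3 h at 37 °C, 5% CO₂. Luciferase activity read on a luminometer; each point is the mean of triplicate assays.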

The next test is filed under the species Homo sapiens. Description: Thrombopoietin efficacy in human bone marrow cultures was reported. The test is classed as functional.

As to `Cc1ccc(-n2[nH]c(C)c(/N=N/c3c(O)cc(S(=O)(=O)O)c4ccccc34)c2=O)cc1C`, the EC50 in test [1] is 40 nM. The same molecule had a TPO(max) in the test listed under Homo sapiens of 100%.

Turning to `O=S(=O)(O)c1ccc(N/C(S)=N/N=C/c2cc(Cl)cc(Cl)c2O)cc1`, the EC50 in test [1] was determined as 260 nM. Also, in the test listed under Homo sapiens, the TPO(max) came to 29%.

Molecule `O=C(O)c1ccc(N/C(S)=N/N=C/c2cc(Cl)cc(Cl)c2O)cc1` showed an EC50 in test [1] of 350 nM. For the same molecule, in the test filed under Homo sapiens, the TPO(max) was found to be 30%.

The molecule `O=C(O)c1ccc(N/C(S)=N/N=C/c2cccc(-c3cccc(C(F)(F)F)c3)c2O)cc1` yielded a TPO(max) in the test filed under Homo sapiens of 100%.

As for `Cc1cc(Cl)ccc1/N=C(\S)N/N=C/c1cc(Cl)cc(Cl)c1O`, in test [1], it took 5600 nM to reach a half-maximal effect (EC50). This molecule had a TPO(max) in the test listed under Homo sapiens of 30%.

In turn, `Cc1ccc(-c2cccc(/C=N/N=C(\S)Nc3cccc(C(=O)O)c3)c2O)cc1C` showed a TPO(max) in the test filed under Homo sapiens of 90%.
